High-throughput results: PubChem, The Scripps Research Institute Molecular Screening Center
An excerpt weighted towards active compounds, which were near 1.8% of everything screened.
SIAE inh: human SIAE inhibition, primary screen; AID 1053197; 370,000 compounds, 0.69% hits; SIAE FP-Rh probe binding, fluorescence polarization; inhibition, % at 9.66 µM; Q9HAT2;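 active means inhibition above a cutoff: mean of compounds within the control limits plus 3 SD of those, cut at about 17% in these data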;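 further: 0% = plate median of compound wells and 100% = probe without SIAE protein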
Target sequence (Q9HAT2 whole entry, looked up): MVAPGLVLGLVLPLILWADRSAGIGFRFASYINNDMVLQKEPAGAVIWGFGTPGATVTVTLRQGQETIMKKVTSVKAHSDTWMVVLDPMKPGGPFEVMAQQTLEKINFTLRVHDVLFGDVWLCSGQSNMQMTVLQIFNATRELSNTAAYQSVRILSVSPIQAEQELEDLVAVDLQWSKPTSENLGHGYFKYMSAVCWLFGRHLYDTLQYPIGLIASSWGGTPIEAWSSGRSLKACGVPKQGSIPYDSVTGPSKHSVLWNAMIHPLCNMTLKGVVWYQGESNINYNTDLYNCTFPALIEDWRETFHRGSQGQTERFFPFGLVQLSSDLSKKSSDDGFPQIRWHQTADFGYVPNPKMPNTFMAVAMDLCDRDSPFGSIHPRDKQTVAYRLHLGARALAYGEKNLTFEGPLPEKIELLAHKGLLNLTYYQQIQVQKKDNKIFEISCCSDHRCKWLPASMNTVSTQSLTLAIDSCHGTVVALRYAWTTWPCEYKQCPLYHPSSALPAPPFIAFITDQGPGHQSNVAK
DDE Tn7 FP inh: inhibitors of Tn7 peptide binding to human fibrin DD(E). 370,000 compounds, 0.13% hits. P02675. FP displacement of FITC-Tn7 peptide from fibrin DD(E); 0% = median of compound wells per plate. inhibition, % at 8.3 µM;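 active means inhibition above the mean of compounds falling within the control limits plus 3 SD of them, cut at about 14% in these data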;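 further: 0% = plate median of compound wells and 100% = 10 µM Aha-Tn7 peptide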
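Assay system: human fibrin DD(E) protein / Input: 2 µM fibrin DD(E) / Benchmarks: high control of 10 µM Aha-Tn7 peptide / Measured by: fluorescence polarization of the labelled Tn7 tracer / Medium: Tris buffer with calcium and detergent, pH 7.8 / Timing: 10 min compound pre-incubation, 3 h probe incubation at room temperature / Repeats: one replicate per compound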
ABHD4 inh: inhibits mouse alpha/beta hydrolase domain 4. AID 720543. purified mABHD4, FP-Rh probe fluorescence polarization. inhibition, % at 8.92 µM. 370,000 compounds, 0.54% hits;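 active means inhibition exceeding the mean over every tested compound plus 3 SD, cut at about 30% in these data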;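 further: 0% = plate median of compound wells and 100% = S159A mutant with DMSO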
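System: mouse ABHD4 enzyme, wild type / Medium: HEPES pH 7.0, NaCl, Pluronic buffer / Reagent: FP-Rh activity-based fluorescent probe / Control set: S159A mutant high control, sample median low control / Detection: fluorescence polarization with parallel and perpendicular emission, 525/598 nm / Schedule: 45 min + 60 min at 25 °C / Compound dosing: 8.92 µM, single dose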
TCR-CD3 inh: human TCR-CD3 binding inhibition. TAMRA-labeled TCR probe fluorescence, biochemical. inhibition, % at 9.4 µM. 360,000 compounds, 0.37% hits; in the data active means inhibition above about 19%;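 further: recombinant mutant TCR 2C K166C tagged with TAMRA read by polarization; 0% = receptor in buffer alone and 100% = receptor with positive control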
HTRA1 inhibitor: HTRA1 (human) protease inhibition; recombinant HTRA1, FP-rhodamine activity-based probe, fluorescence polarization; inhibition, % at 5.96 µM; 340,000 compounds, 0.5% hits; AID 504803; in the data active means inhibition above about 36%;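 further: 0% = enzyme with DMSO and 100% = wells lacking enzyme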
DDE Tn6 FP inh: disrupts Tn6 cyclic peptide binding to fibrin D-Dimer-E complex. Fibrin DD(E) TRITC-Tn6 fluorescence polarization displacement. inhibition, % at 8.3 µM. 370,000 compounds, 0.21% hits. AID 720509;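 active means inhibition above a per-campaign cutoff: mean of compounds within control limits plus 3 SD, cut at about 15% in these data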;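 further: 0% = median of all compound wells on the plate and 100% = blocking peptide control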
SIAE confirm: human SIAE inhibition, confirmation; shares compounds with SIAE inh; SIAE FP-Rh activity-based probe, fluorescence polarization; inhibition, % at 9.66 µM; 2,300 compounds, 13% hits; AID 1117263;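 active means mean inhibition of the replicates above the hit cutoff set in the primary screen, cut at about 17% in these data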;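 further: 0% = SIAE with DMSO and probe and 100% = probe without SIAE; inhibitors lower polarization as more probe stays unbound to SIAE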
Starred values were filed as active, the others as inactive; nt = no result shown.

SMILES	SIAE inh	DDE Tn7 FP inh	ABHD4 inh	TCR-CD3 inh	HTRA1 inhibitor	DDE Tn6 FP inh	SIAE confirm
CCCCN1CC(COCc2ccccc2)Oc2cccc(Oc3ccc(OC)cc3)c2S1(=O)=O (configuration not stated)	-6	3	5	3	-21	-7	nt
CCOc1ccc(NC(=O)c2cc3ccccc3cc2O)cc1	18*	1	16	-5	4	-1	-1
Cc1ccc(-c2cc(-c3nnc(SCC(=O)N4c5ccccc5Sc5ccc(Cl)cc54)n3N)[nH]n2)cc1	-5	3	4	nt	nt	1	nt
C=CCN(CC#CC(=C)C)Cc1ccc(OC)cc1OC	-5	-1	2	nt	nt	3	nt
COc1ccc(/C=N/Nc2nc(-c3ccc(C)cc3)c(NC(C)=O)s2)cc1OC	1	4	5	0	3	7	nt
CCOC(=O)Cc1c(Sc2ccccc2)c2cc(C)ccc2n1C	-1	2	2	-4	-9	0	nt
CCOC(=O)[C@]12CCCCC/C=C\1N(Cc1ccc(OC)cc1)C(=O)[C@H]2CC(=O)NCC1CCCCC1	4	10	-6	nt	nt	2	nt
CC1(NC(=O)Nc2cccc3ccccc23)CCS(=O)(=O)C1 (configuration not stated)	22*	0	-10	3	4	-7	1
CCOc1ccccc1CN1CCNC(=O)C1CC(=O)NCCCn1cccn1 (configuration not stated)	6	-5	6	2	7	5	nt
CCOC(=O)[C@@H](CCc1ccccc1)N[C@@H](C)C(=O)N1CCC[C@H]1C(=O)O	-5	8	0	nt	nt	2	nt
COc1cc(/C=N\Nc2nc(-c3ccc(C)cc3)c(NC(C)=O)s2)ccc1O	22*	2	14	-4	21	0	33*
O=C(Nc1ccc(Nc2ccccc2)cc1)Nc1ccccc1Cl	24*	9	8	-4	32	-3	5
CCC1(c2ccc(F)cc2)NC(=O)N(CC(=O)N(C)C2CCS(=O)(=O)C2)C1=O (configuration not stated)	21*	4	-1	-3	7	1	-2
CCNCc1ccccc1OCc1ccccc1	6	-1	1	0	4	2	nt
COC(=O)[C@]12C[C@H](CC(=O)NCc3cccc4ccccc34)C(=O)N(Cc3ccco3)C1=C[C@H](C(C)(C)C)O[C@@H]2C	1	-1	-10	nt	nt	-3	nt
C=CCN(CC#Cc1ccccc1)Cc1ccc(OC)cc1	-1	4	2	nt	nt	1	nt
O=C(CSc1nnc(-c2ccccn2)o1)Nc1ccccc1	5	12	2	1	-2	0	nt
Cc1cc2nc(C)c(Cl)c(=O)n2[nH]1	35*	-2	-4	4	1	-8	-1
O=S1(=O)c2ccc(Br)cc2OC[C@@H](Cc2ccccc2)N1Cc1cn(CCC2OCCO2)nn1	1	3	-10	nt	nt	4	nt
CN1CCCN(c2cc(-c3ccc4ccccc4c3)nc3ccnn23)CC1	4	-9	3	5	nt	8	nt
CCCCNC(=O)O[C@H]1CC[C@@]23CCCN2C(=O)CCC[C@H]3C1	-1	-2	7	nt	nt	2	nt
CCn1c2ccccc2c2cc(C=NNC(=O)c3cc(-c4ccc(OC)cc4)n[nH]3)ccc21	-21	11	-32	nt	nt	10	nt
Nc1ncnc2c1ncn2[C@@H]1O[C@H](C(=O)NCCc2ccc(F)cc2)[C@@H](O)[C@H]1O	23*	5	-1	4	nt	-3	22*
CC(C)CNc1cccc2c1S(=O)(=O)N(Cc1cn(Cc3cccc(F)c3)nn1)Cc1ccccc1O2	-3	3	19	nt	nt	-11	nt
CC(C)(C)NCCC(O)c1cc(C(F)(F)F)nc2c(C(F)(F)F)cccc12 (configuration not stated)	78*	-3	11	-6	6	1	-5
CN(C)c1ccc(C2SCCN2C(=O)c2ccc([N+](=O)[O-])cc2)cc1 (configuration not stated)	19*	4	2	-5	-1	1	4
COc1ccc(NC(=S)Nc2nc(CC(=O)Nc3ccccc3OC)cs2)cc1	21*	1	-6	4	-19	6	7
